15 compounds from PubChem BioAssay can be followed below.

Test [1] in a line: Her2 expression decrease, cell viability multiplex – SKBR3 breast tumor cells, AlphaScreen, ATP viability, primary screen (AID 461).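 As to Her2 level: lower value means less Her2 protein in the cells.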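 As to viability: percent of carrier control wells set as 100% viability.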 The note with it: SKBR3 Her2 protein level, 18-24 h, measured here: SKBR3 viability, ATP luminescence, at 10 µM. A general note: Bead proximity is the source of the signal in Alpha formats.
Test [2] deals with Receptor tyrosine-protein kinase erbB-2 (Homo sapiens) (UniProt P04626). The description is as above. As to conditions: 18-24 h, at 10 µM, stronger effect = lower value.
Test [3] is described as follows: reduced viability of SK-BR-3 breast cancer cells – cell-based, 24 h, human, pilot screen (AID 572;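 active = viability at or below 10% of carrier control in both of two separate runs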;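 also: compound exposure lasted between 18 and 24 h rather than exactly 24 h; 100% = carrier-treated control wells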). The note with it: SK-BR-3 viability, CellTiter-Glo luminescence, at 10 µM, stronger effect = lower value. On the technique in general: In ATP-based viability assays light output follows the ATP content of the culture.
The nature of test [4]: H69AR cell proliferation blockers – human, duplicate replicates, primary screen (AID 580;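 active = viability at or under a set limit in both replicates, limit being median viability minus 3 SD, cut at about 48% in these data, passing the limit was not always enough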;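 also: 100% = mean luminescence of untreated wells and 0% = no signal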). As to conditions: H69AR lung tumor cells viability, ATP luminescence, 72 h; at 10 µM; stronger effect = lower value.
A short description of test [5]: MRP1 drug-resistance reversers in H69AR cells – cell-based, doxorubicin co-treatment, pilot screen (AID 601;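 active = viability loss from added drug above about 55%, and viability with drug at most 40%, in both replicates, limit read from the data, passing the limit was not always enough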). As to conditions: CellTiter-Glo, 72 h, at 10 µM; for differential viability (reversal): stronger effect = higher value.
Test [6] can be described thus: yeast transport mutant growth inhibition pilot in 384-well plates, post-Golgi transport modulator project (AID 636; in the data active = inhibition above about 31%). As to conditions: absorbance 615 nm, about 18 h, stronger effect = higher value.
Test [7] is described as follows: growth suppression of yeast trafficking mutant, preliminary HTS, modulators of trafficking downstream of Golgi apparatus project, 1536-format plate, OD 615 nm (AID 637; in the data active = inhibition above about 30%). As to conditions: yeast transport mutant growth, absorbance 615 nm, 18 h; stronger effect = higher value.
A short description of test [8]: HUVEC growth inhibition – cell-based, human, primary screen (AID 575;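 active = viability at or below 30% in both replicate assays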;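 also: 100% = median of untreated cell wells with 0.1% DMSO on each plate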). As to conditions: HUVEC proliferation, CellTiter-Glo luminescence, 72 h; at 10 µM; stronger effect = lower value. A digest of the protocol:
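Timing: 72 h treatment at 37 °C; material: HUVEC primary cells; technique: CellTiter-Glo luminescence measuring cellular ATP; controls: vehicle and MePR control wells; measure: percent of median DMSO-control luminescence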

Where [9] appears, read: H69AR cells + 2 uM doxorubicin, measured here: viability with 2 uM doxorubicin, stronger effect = lower value.
Where [10] appears, read: H69AR cells, compound alone cytotoxicity.

The source made the active and inactive calls.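 The calls were made as follows, unless noted: active = Her2 level under about 52% in both replicate screens, with viability over 70% of control (limit read from the data); inconclusive = Her2 under the limit in one screen only, or viability under 70%; inactive = Her2 level above the set limit.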

Chain of Receptor tyrosine-protein kinase erbB-2 (Homo sapiens) (P04626 whole entry, looked up): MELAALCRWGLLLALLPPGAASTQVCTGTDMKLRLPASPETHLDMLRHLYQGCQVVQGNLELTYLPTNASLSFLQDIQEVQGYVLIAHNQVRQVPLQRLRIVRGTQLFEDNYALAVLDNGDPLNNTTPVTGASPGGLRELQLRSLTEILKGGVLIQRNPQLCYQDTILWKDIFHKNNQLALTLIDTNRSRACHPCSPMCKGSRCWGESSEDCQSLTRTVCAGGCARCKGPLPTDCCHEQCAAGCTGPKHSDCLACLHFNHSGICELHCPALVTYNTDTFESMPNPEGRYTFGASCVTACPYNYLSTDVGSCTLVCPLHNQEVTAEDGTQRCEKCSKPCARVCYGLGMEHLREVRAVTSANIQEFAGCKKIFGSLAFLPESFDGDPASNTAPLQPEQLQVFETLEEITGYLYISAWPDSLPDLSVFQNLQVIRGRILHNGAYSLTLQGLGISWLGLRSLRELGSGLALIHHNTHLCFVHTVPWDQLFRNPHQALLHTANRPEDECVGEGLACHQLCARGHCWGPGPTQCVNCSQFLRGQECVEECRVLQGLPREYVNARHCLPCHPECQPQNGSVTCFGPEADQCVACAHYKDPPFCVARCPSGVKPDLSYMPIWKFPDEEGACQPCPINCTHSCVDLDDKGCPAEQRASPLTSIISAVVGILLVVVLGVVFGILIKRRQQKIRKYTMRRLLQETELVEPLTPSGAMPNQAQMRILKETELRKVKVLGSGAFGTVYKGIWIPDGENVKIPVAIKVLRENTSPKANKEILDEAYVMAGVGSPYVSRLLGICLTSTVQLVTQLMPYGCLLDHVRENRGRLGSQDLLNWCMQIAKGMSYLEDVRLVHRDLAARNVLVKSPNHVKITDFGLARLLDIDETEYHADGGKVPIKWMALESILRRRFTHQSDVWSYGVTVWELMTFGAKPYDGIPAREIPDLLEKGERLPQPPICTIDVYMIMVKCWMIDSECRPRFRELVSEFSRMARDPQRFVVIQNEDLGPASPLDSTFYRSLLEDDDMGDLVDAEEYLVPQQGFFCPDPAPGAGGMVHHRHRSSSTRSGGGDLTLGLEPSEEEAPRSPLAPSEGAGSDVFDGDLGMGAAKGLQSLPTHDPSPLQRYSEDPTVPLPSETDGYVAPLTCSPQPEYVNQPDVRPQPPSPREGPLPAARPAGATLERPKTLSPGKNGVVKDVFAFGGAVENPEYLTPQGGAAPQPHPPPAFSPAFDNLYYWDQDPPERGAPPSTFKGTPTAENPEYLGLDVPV

The viability is a read-out of living cells in per cent, often relative to untreated cells. A word on the inhibition: it is the drop in the measured response relative to a control, in per cent. With `Cc1ccc2c(c1)-c1c(cnn1CC(=O)Nc1ccccc1N1CCN(C)CC1)CO2`, the viability in test [1] is 93.5%; in test [3], 93.5% (inactive); in test [4], 85.2% (inactive); in test [5] (setting [9]) it was 80.9%; in test [5] (setting [10]), 85.2%. Also, the Her2 level in test [2] was 84% (inactive). Besides, in test [5] (H69AR cells + 2 uM doxorubicin), the differential viability (reversal) is 4.26% (inactive). The inhibition was -1.2% (inactive) in test [6] and -3.28% (inactive) in test [7].

With `CCN(CC)CC(=O)Nc1ccc(-c2nc3cc(NC(=O)CN(CC)CC)ccc3o2)cc1`, the viability in test [1] was 91%; in test [3] it was 91% (inactive); in test [8] it was 3.96% (active); in test [5] (setting [9]), 58.6%; in test [5] (setting [10]), 44.2%. Besides, in test [2], the Her2 level was 82.5% (inactive). Also, in test [5] (H69AR cells + 2 uM doxorubicin), the differential viability (reversal) was -14.4% (inactive). The inhibition in test [6] was -2.13% (inactive); in test [7], -9.34% (inactive).

For the compound `O=C(CC(=O)c1cc(Cl)ccc1O)c1ccccc1`, the viability in test [1] is 131%; in test [3], 131% (inactive); in test [4], 11.4% (active); in test [5] (setting [9]), 21%; in test [5] (setting [10]), 11.4%. Besides, the Her2 level in test [2] is 89% (inactive). The differential viability (reversal) in test [5] (H69AR cells + 2 uM doxorubicin) was -9.6% (inactive). For the same compound, the inhibition in test [6] was 94.7% (active); in test [7], 61.3% (active).

In the case of `O=C(NC1CCc2ccccc21)C1CCN(S(=O)(=O)c2ccc(-n3cnnn3)cc2)CC1` (stereo not given), the viability was 74.5% in test [1]; 74.5% (inactive) in test [3]; 96.4% (inactive) in test [8]; 63.5% in test [5] (setting [9]); 55% in test [5] (setting [10]). Moreover, in test [2], the Her2 level was 85% (inactive). Also, in test [5] (H69AR cells + 2 uM doxorubicin), the differential viability (reversal) was -8.48% (inactive). The inhibition is -2.63% (inactive) in test [6] and -0.36% (inactive) in test [7].

`COc1ccccc1-c1c(C)nn2c(N3CCC4(CC3)OCCO4)cc(C)nc12`: the viability in test [1] is 90%; in test [3], 90% (inactive); in test [8], 99.3% (inactive); in test [5] (setting [9]), 29.3%; in test [5] (setting [10]) it was 60%. Also, the Her2 level in test [2] is 89% (inactive). Further, the differential viability (reversal) in test [5] (H69AR cells + 2 uM doxorubicin) was 30.6% (inactive). Further, the inhibition in test [6] is -1.05% (inactive); in test [7], -2.42% (inactive).

Regarding `CCOC(=O)c1c(C)oc2c1c(C=NCc1ccccn1)c(O)c1ccccc12`, the viability is 154% in test [1]; 154% (inactive) in test [3]; 16.5% (active) in test [4]; 10.3% in test [5] (setting [9]); 16.5% in test [5] (setting [10]). The Her2 level in test [2] was 22% (active). For the same compound, in test [5] (H69AR cells + 2 uM doxorubicin), the differential viability (reversal) is 6.13% (inactive). Further, the inhibition was -8.38% (inactive) in test [6] and 3.67% (inactive) in test [7].

As for `CCC1CCc2c(sc3ncnc(N4CCOCC4)c23)C1` (stereo not given), the viability in test [1] is 89.5%; in test [3] it was 89.5% (inactive); in test [4] it was 89.3% (inactive); in test [5] (setting [9]), 104%; in test [5] (setting [10]) it was 89.3%. Further, in test [2], the Her2 level is 87% (inactive). For the same compound, the differential viability (reversal) in test [5] (H69AR cells + 2 uM doxorubicin) is -14.3% (inactive). Besides, the inhibition in test [6] was -5.14% (inactive); in test [7], -0.16% (inactive).

Regarding `O=C(Nc1ccc(F)cc1)N(Cc1ccco1)Cc1cc2cc3c(cc2[nH]c1=O)OCO3`, the viability in test [1] was 86.5%; in test [3] it was 86.5% (inactive); in test [8], 58.7% (inactive); in test [5] (setting [9]), 19.6%; in test [5] (setting [10]) it was 55%. For the same compound, the Her2 level in test [2] was 90.5% (inactive). Moreover, in test [5] (H69AR cells + 2 uM doxorubicin), the differential viability (reversal) was 35.4% (inactive). Also, the inhibition in test [6] is -6.32% (inactive); in test [7], -12.8% (inactive).

In the case of `Cc1ccc2cc(CN(CCN3CCCC3)C(=O)Nc3ccc(F)cc3)c(=O)[nH]c2c1C`, the viability in test [1] is 94.5%; in test [3] it was 94.5% (inactive); in test [8] it was 38.8% (inactive); in test [5] (setting [9]), 25.6%; in test [5] (setting [10]), 13.5%. Besides, the Her2 level in test [2] was 81% (inactive). Moreover, the differential viability (reversal) in test [5] (H69AR cells + 2 uM doxorubicin) is -12.2% (inactive). The inhibition in test [6] is 0.52% (inactive); in test [7], -0.79% (inactive).

With `CCOC(=O)c1sc2nc(N3CCCC3)c3c(c2c1N)CC(C)(C)OC3`, the viability in test [1] was 75.5%; in test [3], 75.5% (inactive); in test [8] it was 58.8% (inactive); in test [5] (setting [9]), 65.9%; in test [5] (setting [10]), 53.1%. Moreover, the Her2 level in test [2] is 80.5% (inactive). Further, the differential viability (reversal) in test [5] (H69AR cells + 2 uM doxorubicin) was -12.8% (inactive). Besides, the results for the inhibition in test [6] and in test [7] were -7.92% (inactive) and -9.83% (inactive), respectively.

On to `Cc1cccc(Nc2ncc3c(n2)CC(c2ccco2)CC3=O)c1` (stereo not given), for which the viability in test [1] is 81.5%; in test [3] it was 81.5% (inactive); in test [4], 75.5% (inactive); in test [5] (setting [9]), 77.9%; in test [5] (setting [10]), 75.5%. In addition, the Her2 level in test [2] was 83% (inactive). In test [5] (H69AR cells + 2 uM doxorubicin), the differential viability (reversal) is -2.41% (inactive). Besides, the inhibition in test [6] was 0.26% (inactive); in test [7], 4.17% (inactive).

As for `COc1ccc(-c2cc3c(=O)n(CC(=O)NC4CCN(Cc5ccccc5)CC4)ncn3n2)cc1`, the viability in test [1] is 75%; in test [3], 75% (inactive); in test [4], 74.2% (inactive); in test [5] (setting [9]), 75%; in test [5] (setting [10]), 74.2%. Moreover, the Her2 level in test [2] is 103% (inactive). Besides, the differential viability (reversal) in test [5] (H69AR cells + 2 uM doxorubicin) was -0.715% (inactive). Further, the figures for the inhibition in test [6] and in test [7] were -5.66% (inactive) and -0.83% (inactive), respectively.

As to `N#CC1=C(SCC(=O)NC23CC4CC(CC(C4)C2)C3)NC(=O)C(C#N)C12CCCCC2` (stereo not given), the viability in test [1] was 74%; in test [3], 74% (inactive); in test [8], 54.1% (inactive); in test [5] (setting [9]) it was 41%; in test [5] (setting [10]) it was 35.8%. In test [2], the Her2 level is 76% (inactive). For the same compound, the differential viability (reversal) in test [5] (H69AR cells + 2 uM doxorubicin) was -5.21% (inactive). The values for the inhibition in test [6] and in test [7] were -5.48% (inactive) and -5.4% (inactive), respectively.

In the case of `Cc1c(C(=O)NC2CCCc3ccccc32)oc2ccc(S(=O)(=O)N3CCOCC3)cc12` (stereo not given), the viability in test [1] is 94.5%; in test [3] it was 94.5% (inactive); in test [8], 84.9% (inactive); in test [5] (setting [9]) it was 50.7%; in test [5] (setting [10]), 52.2%. The Her2 level in test [2] is 89.5% (inactive). Moreover, the differential viability (reversal) in test [5] (H69AR cells + 2 uM doxorubicin) was 1.53% (inactive). Also, the inhibition in test [6] is -2% (inactive); in test [7], 1.29% (inactive).

With `CSc1nc(N2CCOCC2)c2c(c1C#N)CCCCC2`, the viability was 112% in test [1]; 112% (inactive) in test [3]; 86.8% (inactive) in test [4]; 73.9% in test [5] (setting [9]); 86.8% in test [5] (setting [10]). Also, the Her2 level in test [2] is 96% (inactive). Also, the differential viability (reversal) in test [5] (H69AR cells + 2 uM doxorubicin) was 12.9% (inactive). The inhibition was 0.79% (inactive) in test [6] and 17.9% (inactive) in test [7].
